Test: Toxicity liver stage against HepG2, at 10uM
Format: cell-based
Parameters: test concentration 10 uM, cell line HepG2-A16-CD81EGFP
Details: human, HepG2-A16-CD81EGFP cells; read-out: INHIBITION
In short: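 Uninfected HepG2-A16-CD81EGFP cells, 3 × 10^3 per well, 1536-well, plated on prespotted compound at 10 μM final, parasite-free screening media added to match infected plates; puromycin 10 μM positive, DMSO 0.5% negative; run in parallel with 48 h PbLuc assay at 37 °C, 5% CO2; viability by CellTiter-Glo luminescence, normalized to controls.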

Row | SMILES | cytotoxicity at 10 µM [%]
1 | NC(=O)C(Cc1ccccc1)NS(=O)(=O)Cc1ccccc1Cl (stereo not drawn) | 7.56
2 | CC(C)CN1CCOC[C@H](Oc2ccc(S(C)(=O)=O)cc2)C1 | -1.67
3 | CCC1CN(CC(=O)NCCN2CCCCC2)c2ccccc2S1 (stereo not drawn) | -10
4 | COc1ccc2nnc(CCC(=O)NCc3cccn3C)n2n1 | -10.1
5 | O=c1c(S(=O)(=O)N2CCCCC2)cccn1Cc1ccccc1Cl | 10.6
6 | O=C(NCC(O)(c1ccco1)C1CC1)c1ccccc1F (stereo not drawn) | -1.16
7 | COc1ccccc1OCC(=O)NCC(C)(O)c1ccccc1 (stereo not drawn) | -5.37
8 | O=C(NCCN1CCC(c2cccs2)CC1)Nc1cccs1 | -20.6
9 | CC(C)c1cc2c(s1)NC(c1ccccc1)NC2=O (stereo not drawn) | 8.82
10 | CCS(=O)(=O)N1CCC(c2nn(CCN(C)C)c3ncccc23)C1 (stereo not drawn) | -4.88
11 | CCC1CNCc2cc3c(OC)ccc(OC)c3nc2O1 (stereo not drawn) | -4.22
12 | O=C1CN([C@@H]2CC[C@@H](NS(=O)(=O)c3ccc(F)cc3)[C@H]2O)CCN1 | -2.11
13 | Cc1cc(N2CCC(O)CC2)nc(C2CCCN2C)n1 (stereo not drawn) | -1.89
14 | COc1ccccc1CC(C)CC(=O)NS(=O)(=O)C(C)C (stereo not drawn) | 4.56
15 | N#Cc1cc(F)ccc1CN1CCCCC1Cn1cncn1 (stereo not drawn) | 5.41
16 | CNC(=O)c1coc(-c2csc(C)n2)c1 | 6.96
17 | CCS(=O)(=O)NCCN1CCc2ccc(F)cc2C1C (stereo not drawn) | 6.88
18 | CC(Nc1ccn(CCS(C)(=O)=O)n1)c1ccc(C#N)cc1 (stereo not drawn) | 8.64
19 | CCC(C)(C)NC(=O)c1ccc(NC(=O)NCc2cc(C)no2)cc1 | 0.696
20 | COc1ccnc(N2CCN(Cc3ncc(C(C)(C)C)o3)CC2)n1 | -7.2
21 | CN(CC(=O)NS(=O)(=O)c1ccsc1)Cc1ccccc1 | -5.1

Row | SMILES | cytotoxicity at 10 µM [%]
22 | COc1cc(C(=O)NC(C)c2cccs2)cc2c1OCCO2 (stereo not drawn) | -18.2
23 | COC(CNC(=O)c1ccc(NC(C)=O)cc1)c1cccc(Cl)c1 (stereo not drawn) | 7.72
24 | CN(Cc1cnn(C)c1)C(=O)CCc1ccc2c(c1)OCO2 | -2.59
25 | N#Cc1ccc(N2CCCN(CCCn3cncn3)CC2)cc1 | -8.9
26 | O=C(Nc1nc(-c2ccccc2)ns1)N1CC[C@H](O)C1 | 10.5
27 | N#Cc1cc(NC(=O)c2cc[nH]n2)ccc1N1CCC(O)CC1 | -0.758
28 | O=C1NCCCCC1Sc1n[nH]c(=O)n1C1CC1 (stereo not drawn) | 5.24
29 | Cc1cc(C)n(C2CN(Cc3noc(C4CC4)n3)C2)n1 | 0.738
30 | NC(=O)C1CCN(Cn2nc(-c3ccc(F)cc3)oc2=O)C1 (stereo not drawn) | 14.6
31 | CC(=O)N(C)C1CCN(C(=O)c2cccc3c2ccn3C)CC1 | 1.56
32 | FC(F)c1nnc2ccc(N3CCC4(CCOC4)C3)nn12 (stereo not drawn) | 9.2
33 | O=C(Nc1cn[nH]c1)N(CCCO)C1CCc2ccccc21 (stereo not drawn) | -1.74
34 | COC(=O)NCCCC(=O)NC1(c2cccc(Cl)c2)CC1 | -2.56
35 | CCN1CCOC(CNc2nccc(C(F)(F)F)n2)C1 (stereo not drawn) | 5.31
36 | Cn1cc(CCCNC(=O)NCC(O)c2ccsc2)cn1 (stereo not drawn) | -5.4
37 | CCCn1nc2c(cc1=O)CN(CC(=O)N(C)c1nccs1)CC2 | 1.25
38 | O=C(c1cc(Cl)c[nH]1)N1CCN(CCc2ccccn2)CC1 | 19.2
39 | O=C(NCC1Cn2nnc(-c3cccc(F)c3)c2CO1)c1ccc[nH]1 (stereo not drawn) | 1.46
40 | O=C(NC1CCCC1)N1CCC2(CC1)CC(Oc1cccnc1)CO2 (stereo not drawn) | -5.6
41 | CC1(C)CNC(=O)c2nc(-c3nnn[nH]3)[nH]c2C1 | -5.69
42 | Cc1ccccc1C(CC(=O)NCc1nnc(N)s1)c1ccccc1 (stereo not drawn) | 13.6

Row | SMILES | cytotoxicity at 10 µM [%]
43 | O=C1OCCN1Cc1cccc(C(F)(F)F)c1F | -0.524
44 | Nc1nc(CCCNC(=O)C2CCCN(Cc3ccco3)C2)cs1 (stereo not drawn) | -0.745
45 | COc1cc(C)cc(OC)c1C(C(=O)O)N(C)Cc1c(C)nn(C)c1C (stereo not drawn) | 7.34
46 | Cc1cc(C)n(C2CN(C(=O)c3cn4ccsc4n3)C2)n1 | 4.99
47 | CC(C)[C@@H]1CN(Cc2ccccn2)C[C@H]1NS(=O)(=O)N(C)C | -0.869
48 | CCOCCn1nc(C)cc1C(=O)N1CCC2(CC1)[C@H](O)C[C@@H]2OCC | 4.35
49 | CCc1ncc2c(n1)CN(c1nc(C)ccc1C(=O)O)C2 | 8.25
50 | Cc1nc2c(c(N3CCC4(CCCNC4=O)C3)n1)CCC2 (stereo not drawn) | -12.8
51 | O=C(Cn1cccn1)NCC1CCN(Cc2cc3ccccc3[nH]2)C1 (stereo not drawn) | 7.11
52 | CCc1nccn1CCC(=O)N1CCOC(c2ccc(F)cc2)C1 (stereo not drawn) | -12.5
53 | CC(=O)c1ccc(C(=O)N(C)Cc2nc(-c3ccccn3)no2)s1 | 2.45
54 | CN(Cc1cc2n(n1)CCCNC2)Cc1n[nH]c2c1CCC2 | 3.04
55 | c1ccc(-c2ncc(CN3CCC4(CCNCC4)C3)cn2)cc1 | -5.71
56 | CN(C)C(C(=O)NCC1(Cn2cccn2)CC1)c1ccc(F)cc1 (stereo not drawn) | 3.65
57 | CN1CCN(C)C2(CCN(Cc3ccc(C4CCCCO4)o3)CC2)C1 (stereo not drawn) | 0.0773
58 | CC(NC(=O)CCCc1ccc(Cl)cc1)c1nnn[nH]1 (stereo not drawn) | 0.292
59 | CNC(=O)[C@@H]1C[C@@H](N)CN1C(=O)CCSCc1ccc(F)cc1 | -17.6
60 | CS(=O)(=O)c1ccc(-c2cc(O)cc(CCC3CCCCN3)c2)cc1 (stereo not drawn) | 0.292
61 | CCc1cc(CN(C)C(=O)CN2CC(c3ccccc3)CC2=O)on1 (stereo not drawn) | -4.81
62 | CCc1nc2c(N3CCC4(CC3)CNC(=O)C4)ncnc2o1 | -2
63 | O=C(C1CCCCO1)N1CCc2ncnc(NCc3ccon3)c2CC1 (stereo not drawn) | 13.1

Row | SMILES | cytotoxicity at 10 µM [%]
64 | CCNC(=O)[C@@H]1C[C@@H](N)CN1C(=O)C1(c2ccc(OC)cc2)CCCC1 | 3.95
65 | CC(CCn1cccn1)NCc1n[nH]c2c1CCCCC2 (stereo not drawn) | -3.98
66 | O=C1CCCN1CCCC(=O)N1CCC2(CC1)[C@H](O)C[C@@H]2O | -2.38
67 | Cc1nn(C)c(C)c1C1CCCN1C(=O)c1ccc(C(N)=O)cn1 (stereo not drawn) | -4.34
68 | CC(C)Cc1nc(CN2CCCC2Cn2cncn2)no1 (stereo not drawn) | -8.66
69 | CCc1nc(C2CCCN2CCCSC)no1 (stereo not drawn) | -6.57
70 | CC(C)c1cc(NC(=O)CN2CCC(C(N)=O)CC2)on1 | -6.37
71 | Cc1cnn(CC2CN(Cc3csc(C(C)C)n3)CCO2)c1 (stereo not drawn) | 5.58
72 | CN(C)c1cc(CNC(=O)c2ccc(O)nc2)ccn1 | -16
73 | COc1cccc(Nc2nc(C3CCNCC3)c3ccccn23)c1 | -2.67
74 | OC1CCN(c2cncc(CCC3CCCN3)n2)CC1 (stereo not drawn) | -0.24
75 | CC(C)N1CCCC1c1cc(CO)[nH]n1 (stereo not drawn) | 6
76 | Cn1cc(C(=O)NCc2cn3c(n2)CN(CC2CCOCC2)CC3)cn1 | -12.9
77 | O=S(=O)(c1ccccc1)N1C[C@@H]2COC[C@]2(CN2CCOCC2)C1 | 2.32
78 | CN(C)C(=O)c1cnc2n1CCN(Cc1ccccc1)C2 | 7.05
79 | c1cc(CN2C[C@H](OCC3CCOCC3)[C@H]3COC[C@H]32)cs1 | 9.86
80 | CCCN1CCCn2c(nc(CNC(=O)c3cnoc3C)cc2=O)C1 | 2.32
81 | CSc1ncc(CN2C[C@@H]3CC[C@H]2CN(C2CCOCC2)C3)cn1 | -0.943
82 | CNC(=O)[C@H]1C[C@H]2CN(Cc3ccc(C)cc3)C[C@@H]1O2 | 1.82
83 | COc1ccc(OC)c(C(=O)N2C[C@@H]3CC[C@H]2CN(C)C3)c1 | 4.61

From ChEMBL document CHEMBL4513216, “Probing the Open Global Health Chemical Diversity Library for Multistage-Active Starting Points for Next-Generation Antimalarials” (ACS Infect Dis, 2020)
